The text below walks through data of ChEMBL document CHEMBL4196210, “Depsipeptides Featuring a Neutral P1 Are Potent Inhibitors of Kallikrein-Related Peptidase 6 with On-Target Cellular Activity” (J Med Chem, 2018).

Where only a bound is given, the exact number is not on record here.

For data set [1], the target named is Trypsin (Homo sapiens, UniProt P07477+P07478+P35030). Description: Inhibition of trypsin (unknown origin) pre-incubated for 30 mins before N-Boc-FSR-AMC substrate addition and measured after 30 mins. Format: protein assay.
Data set [2] deals with Prothrombin (Homo sapiens, UniProt P00734). The data set can be described thus: Inhibition of thrombin (unknown origin) pre-incubated for 30 mins before N-Boc-FSR-AMC substrate addition and measured after 30 mins. Put shortly: (§1)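 Inhibitor (1:2 or 1:3 dilutions) or 2% DMSO for 30 min at rt, then N-Boc-FSR-AMC at 20 µM final. Fluorescence (ex 350/em 440) read every 60 s for 30 min. Slopes normalized to DMSO for dose-response; triplicates.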

For data set [3], the target named is Coagulation factor X (Homo sapiens, UniProt P00742). Description: Inhibition of factor 10a (unknown origin) pre-incubated for 30 mins before N-Boc-FSR-AMC substrate addition and measured after 30 mins. Put shortly:
as §1

The nature of data set [4]: Stability in DMEM supplemented with 10% (v/v) fetal bovine serum at 10 uM at 37 degC assessed as half life by HPLC-MS method. Format: physicochemical. The settings on record: cattle, DMEM with 10% (v/v) fetal bovine serum. In a few lines: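 Compound at 10 µM (0.2% DMSO) in DMEM with 10% FBS, 2 mM L-glutamine and 1% penicillin/streptomycin, plus 10 µM triazole internal standard, held at 37 °C. Sampled hourly to 10 h, then at 24 h, by HPLC-MS in SIM mode for parent and hydrolysis product.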

Chain of Coagulation factor X (P00742 41-179 limits assumed): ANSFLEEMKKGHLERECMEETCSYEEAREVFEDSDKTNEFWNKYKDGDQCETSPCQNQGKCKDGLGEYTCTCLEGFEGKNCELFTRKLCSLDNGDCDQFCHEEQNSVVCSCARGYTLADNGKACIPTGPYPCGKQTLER
Chain of Coagulation factor X (P00742 235-488 limits assumed): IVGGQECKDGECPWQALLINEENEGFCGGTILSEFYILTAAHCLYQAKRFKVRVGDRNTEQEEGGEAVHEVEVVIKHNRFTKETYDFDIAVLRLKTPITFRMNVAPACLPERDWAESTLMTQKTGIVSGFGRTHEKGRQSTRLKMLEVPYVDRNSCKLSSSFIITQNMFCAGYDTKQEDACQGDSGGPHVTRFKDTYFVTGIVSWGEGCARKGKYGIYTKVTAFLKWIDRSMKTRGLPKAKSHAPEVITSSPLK

On to `Cc1nn(-c2ccccc2)c(C)c1NC(=O)COC(=O)Cc1c(C)n(C)c2ccccc12`, for which, in data set [1], the IC50 is greater than 200 µM.
`Cc1nn(-c2ccccc2)c(C)c1NC(=O)COC(=O)Cc1c(C)[nH]c2cnccc12` gave an IC50 in data set [1] of 0.33 µM. In other words, the sub-micromolar range.
Turning to `NCc1ccc(NC(=O)c2c([O-])ccc[n+]2Cc2nccn2Cc2ccccc2)cc1`, the results for the IC50 in data set [1], in data set [2] and in data set [3] were 0.18 µM, greater than 50 µM and greater than 50 µM, respectively.
Consider `Cc1nn(-c2ccccc2)c(C)c1NC(=O)COC(=O)C(c1c(C)[nH]c2ccccc12)C(F)(F)F` (centres undefined), for which, in data set [1], the IC50 is greater than 200 µM.
In turn, `Cc1nn(-c2ccccc2)c(C)c1NC(=O)C(OC(=O)Cc1c(C)[nH]c2ccccc12)C(F)(F)F` (centres undefined) registered an IC50 in data set [1] of 0.38 µM. For the same compound, in data set [4], the half-life at 10 µM was 25.5 min.
With `Cc1nn(-c2ccccc2)c(C)c1NC(=O)COC(=O)Cc1c(C)[nH]c2cccnc12`, in data set [1], the IC50 worked out at 61 µM. That is a double-digit micromolar value.
On to `Cc1nn(-c2ccccc2)c(C)c1NC(=O)COC(=O)Cc1c(C)[nH]c2ccc(Cl)cc12`, for which the IC50 in data set [1] amounted to 34 µM.
As to `Cc1nn(-c2ccccc2)c(C)c1NC(=O)CNC(=O)Cc1c(C)[nH]c2cc(C(=N)N)ccc12`, the IC50 in data set [1] is 2.5 µM.
With `Cc1nn(-c2ccccc2)c(C)c1NC(=O)CCOC(=O)Cc1c(C)[nH]c2ccccc12`, in data set [1], the IC50 is greater than 200 µM.
Same read-out and setting: next, `Cc1nn(-c2ccccc2)c(C)c1NC(=O)COC(=O)C(C)(C)c1c(C)[nH]c2ccccc12`: greater than 200 µM.
Still for that read-out and setting: next, `Cc1[nH]c2ccccc2c1CC(=O)NCC(=O)Nc1cnn(-c2ccccc2)c1C`: 34 µM.
As for `Cc1nn(-c2ccccc2)c(C)c1NC(=O)COC(=O)Cn1c(C)csc1=O`, the IC50 in data set [1], in data set [2] and in data set [3] was greater than 200 µM throughout.
In data set [1], `C#Cc1cccc2[nH]c(C)c(CC(=O)OCC(=O)Nc3c(C)nn(-c4ccccc4)c3C)c12` registered an IC50 greater than 50 µM.
With `Cc1nn(-c2ccccc2)c(C)c1NC(=O)COC(=O)Cn1cnc2ccccc2c1=O`, the IC50 in data set [1], in data set [2] and in data set [3] was greater than 200 µM each time.
In the case of `Cc1[nH]c2ccccc2c1CC(=O)OCC(=O)Nc1ccc(N2CCOCC2)cc1`, in data set [1], the IC50 was greater than 200 µM.
Still for that read-out and setting: next, `Cc1nn(-c2ccccc2)c(C)c1NC(=O)COC(=O)c1c(C)[nH]c2ccccc12`: greater than 200 µM; `C#Cc1[nH]c2ccccc2c1CC(=O)OCC(=O)Nc1c(C)nn(-c2ccccc2)c1C`: greater than 200 µM.
Consider `Cc1nn(-c2ccccc2)c(C)c1NC(=O)COC(=O)Cc1c(C)[nH]c2ncccc12`, for which, in data set [1], the IC50 was greater than 200 µM.
In turn, `Cc1nn(-c2ccccc2)c(C)c1NC(=O)COC(=O)Cn1c(C)nc2ccccc21` yielded an IC50 in data set [1] greater than 200 µM.
Turning to `Cc1nn(-c2ccccc2)c(C)c1NC(=O)COC(=O)Cc1c(C)[nH]c2ccc(C(=N)N)cc12`, the IC50 in data set [1] amounted to 19 µM.
Still for that read-out and setting: as for `Cc1nn(-c2ccccc2)c(C)c1NC(=O)COC(=O)CCc1c(C)[nH]c2ccccc12`, the figure is greater than 200 µM.
With `Cc1nn(-c2ccccc2)c(C)c1NC(=O)COC(=O)Cc1ccccc1`, the IC50 in data set [1], in data set [2] and in data set [3] was greater than 200 µM each time.
On to `Cc1nn(-c2ccccc2)c(C)c1NC(=O)COC(=O)Cc1c(C)[nH]c2ccncc12`, for which the IC50 in data set [1] came out at 25 µM. This lies in the double-digit micromolar range.
With `Cc1nn(-c2ccccc2)c(C)c1NC(=O)COC(=O)Cn1c(C)cc2ccccc21`, the values for the concentration for half-maximal inhibition (IC50) in data set [1], in data set [2] and in data set [3] were 38 to 70 µM, greater than 200 µM and greater than 200 µM, respectively. In addition, the half-life at 10 µM in data set [4] is 33.6 min.
In turn, `Cc1nn(-c2ccccc2)c(C)c1NC(=O)C(NC(=O)Cc1c(C)[nH]c2ccccc12)C(F)(F)F` (centres undefined) had an IC50 in data set [1] greater than 200 µM.
`C#Cc1ccc2[nH]c(C)c(CC(=O)OCC(=O)Nc3c(C)nn(-c4ccccc4)c3C)c2c1`: the IC50 in data set [1] came out at 26 µM. This lies in the double-digit micromolar range.
Still for that read-out and setting: as for `C#Cc1ccc2c(CC(=O)OCC(=O)Nc3c(C)nn(-c4ccccc4)c3C)c(C)[nH]c2c1`, the figure is 24 µM; as for `Cc1nn(-c2ccccc2)cc1NC(=O)CNC(=O)Cc1c(C)[nH]c2ccccc12`, greater than 200 µM; as for `Cc1nn(-c2ccccc2)c(C)c1NC(=O)COC(=O)Cc1c(C)[nH]c2cccc(Cl)c12`, greater than 200 µM.
In turn, `Cc1nn(-c2ccccc2)c(C)c1NC(=O)COC(=O)Cc1c[nH]c2ccccc12` gave an IC50 in data set [1] of 150 µM. In addition, the half-life at 10 µM in data set [4] was 27 min.
In the same order, the values of `Cc1nn(-c2ccccc2)c(C)c1NC(=O)COC(=O)C(C)c1c(C)[nH]c2ccccc12` (centres undefined) are greater than 200 µM and 912 min.
In data set [1], `Cc1nn(-c2ccccc2)c(C)c1NC(=O)COC(=O)Cc1c(C(C)C)[nH]c2ccccc12` showed an IC50 greater than 200 µM.
Same read-out and setting: next, `Cc1[nH]c2ccccc2c1CC(=O)OCC(=O)Nc1cncnc1`: greater than 200 µM.
Take `Cc1nn(-c2ccccc2)c(C)c1NC(=O)COC(=O)Cn1c(=O)oc2ccccc21`: the IC50 was 190 µM in data set [1], greater than 200 µM in data set [2] and greater than 200 µM in data set [3].
In data set [1], `Cc1[nH]c2cccnc2c1CC(=O)NCC(=O)Nc1onc(-c2ccccc2)c1C` came in with an IC50 of 50 µM. This counts as double-digit micromolar.
On to `Cc1nn(-c2ccccc2)c(C)c1NC(=O)C(OC(=O)C(C)c1c(C)[nH]c2ccccc12)C(F)(F)F` (centres undefined), for which the IC50 in data set [1] was 61 µM. In data set [4], the half-life at 10 µM is 101 min.
For the compound `Cc1nn(C)c(C)c1NC(=O)CNC(=O)Cc1c(C)[nH]c2cccnc12`, the IC50 in data set [1] is greater than 50 µM.
